Assay results taken from ChEMBL document CHEMBL1124685, “Synthesis, DNA-binding properties, and antitumor activity of novel distamycin derivatives” (J Med Chem, 1989).

Columns and labels:
HEp-2 = experiment: Tested in vitro for the cytotoxicity as number of viable cells against Hep-2 cell line after 72 hr treatment at conc. of 10E-6; type: functional; settings: Homo sapiens, HEp-2, 72 h; read-out: ID50 (the source's name)
Method in brief: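 Cytotoxicity read as number of viable cells. Hep-2 (MEM) received 72-h continuous drug treatment. L1210 and L1210/L-PAM (RPMI 1640) received 4-h treatment followed by 48-h incubation in drug-free medium. Media contained 10% fetal calf serum, glutamine, streptomycin and penicillin, at 37 °C in humidified 5% CO2.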

HeLa = experiment: Tested in vitro for the dose inhibiting cell proliferation by 50% against HeLa cell line after 24 hr treatment at conc. of 10E-6; type: functional; settings: Homo sapiens, read-out: ID50 (the source's name)
L1210/LPAM [1] = experiment: Median survival time of treated to the control was determined in L1210/LPAM cell line; type: functional, Mus musculus
Method in brief: (§1)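 CDF1 mice inoculated intraperitoneally with 10⁵ L1210 or L1210/L-PAM cells per mouse, then treated intraperitoneally after tumor transplant. T/C % = median survival time of treated mice / median survival time of controls × 100. Activity criterion is T/C ≥ 125%. Optimal nontoxic dose (OD) is defined as a dose below LD10.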

L1210 [2] = experiment: Median survival time of treated to the control mice with L1210 tumor cells; type: functional, Mus musculus; method in brief: as §1
[3] = Tested in vitro for the resistance index ratio (ID50) of L1210/LPAM to L1210 cell line; type: functional
Method in brief: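 Resistance index = ID50 (L1210/L-PAM) / ID50 (L1210), where ID50 is the dose inhibiting proliferation by 50%. Cells were exposed to drug for 4 h, then incubated 48 h in drug-free medium. Culture was RPMI 1640 with 10% fetal calf serum, glutamine and antibiotics, at 37 °C in 5% CO2.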

L1210 [4] = experiment: Tested in vitro for the cytotoxicity as number of viable cells against L1210 cell line after 4 hr treatment and 48 hr incubation in drug-free medium at conc. of 10E-6; settings: Mus musculus, L1210, 4 h treatment, 48 h drug-free incubation; read-out: ID50 (the source's name)
L1210 [5] = experiment: Tested in vivo for optimal non-toxic dose against L1210 cell line in CDF1 mice; type: ADME, organism-based; settings: mouse; method in brief: as §1
L1210/LPAM [6] = experiment: Tested in vitro for the cytotoxicity as number of viable cells against L1210/LPAM cell line after 4 hr treatment and 48 hr incubation in drug-free medium at conc. of 10E-6; settings: Mus musculus, 48 h drug-free incubation, read-out: ID50 (the source's name)
L1210/LPAM [7] = experiment: Tested in vivo for optimal non-toxic dose against L1210/LPAM cell line in CDF1 mice; type: ADME, organism-based; settings: mouse; method in brief: as §1
L1210 [8] = experiment: Median survival time of treated to the control was determined in L1210 cell line; type: functional, Mus musculus; method in brief: as §1

| SMILES | IC50 (HEp-2) [nM] | IC50 (HeLa) [nM] | T/C (L1210/LPAM [1]) [%] | T/C (L1210 [2]) [%] | Ratio [3] | IC50 (L1210 [4]) [nM] | OD (L1210 [5]) | IC50 (L1210/LPAM [6]) [nM] | OD (L1210/LPAM [7]) [mg/kg] | T/C (L1210 [8]) [%] |
| --- | --- | --- | --- | --- | --- | --- | --- | --- | --- | --- |
| Cl.Cn1cc(NC(=O)c2cc(NC(=O)c3cc(N(CCCl)CCCl)cn3C)cn2C)cc1C(=O)NCCC(=N)N | 1220 | 1950 | 122 | 138 | 1.3 | 3530 | 1.56 M | 4560 | 1.56 |  |
| Cl.Cn1cc(NC(=O)c2cc(NC(=O)c3cc(NC(=O)c4cc(N(CCCl)CCCl)cn4C)cn3C)cn2C)cc1C(=O)NCCC(=N)N | 100 | 60 | 167 | 188 | 0.87 | 80 | 0.39 mg/kg | 70 | 0.39 |  |
| Cl.Cn1cc(NC(=O)c2cc(NC(=O)c3cc(NC(=O)c4cc(N(CCCl)CCCl)cs4)cn3C)cn2C)cc1C(=O)NCCC(=N)N | 90 | 50 | 111 | 132 | 0.69 | 1930 | 1.56 mg/kg | 1320 | 1.56 |  |
| N[C@@H](Cc1ccc(N(CCCl)CCCl)cc1)C(=O)O [MELPHALAN] | 980 | 1770 | 104 |  | 7.7 | 1700 | 10 mg/kg | 13100 | 10 | 192 |
| Cn1cc(NC(=O)c2cc(NC(=O)c3cc(NC=O)cn3C)cn2C)cc1C(=O)NCCC(=N)N [STALLIMYCIN] | 97000 | 48000 | 106 | 113 | 0.7 | 488000 | 200 mg/kg | 343000 | 200 |  |
| Cl.Cn1cc(NC(=O)c2cc(NC(=O)c3cc(NC(=O)c4ccc(N(CCCl)CCCl)cc4)cn3C)cn2C)cc1C(=O)NCCC(=N)N [TALLIMUSTINE CHLORIDE] | 190 | 20 | 144 | 175 |  | 1220 | 3.12 mg/kg | 360 | 3.12 |  |
